Compound activity (PubChem BioAssay)
This is a sample that favours compounds with a hit; in the whole collection about 2.2% have one here.
HCV NS3 hel inh – inhibitors of HCV NS3 helicase, primary screen, biochemical, Cy5 molecular beacon fluorescence | Hepatitis C virus NS3 helicase | NS3 helicase DNA unwinding | inhibition, % at 10.9 µM | hit rate 0.56% among 290,000 | AID 1800, 2009;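 active = inhibition above the mean of all tested compounds plus 3 SD, set per campaign, cut at about 35% in these data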;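 also: 0% = DMSO wells and 100% = thioflavine S control wells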
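assay system = NS3 helicase fragment of HCV | buffer or medium = MOPS pH 6.5, MgCl2, DTT, Tween20, BSA | timing = 60 min unwinding reaction at 25 °C after ATP addition | signal = Cy5 beacon fluorescence read at start and 1 h | read-out basis = % inhibition of unwinding | control set = low DMSO, high thioflavine S at 110 µM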
core dimer inh – inhibitors of HCV core protein dimerization, primary screen, biochemical, TR-FRET, high-throughput | inhibition, % at 5 µM | TR-FRET GST/Flag-core106 dimerization, 1536-well | hit rate 0.33% among 300,000 | AID 1899, 2009;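 active = inhibition above the mean of all tested compounds plus 3 SD, set per screening campaign, cut at about 45% in these data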
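Material: Tagged HCV core106 pair (GST and Flag) | Amount: GST-core106 13.5 nM, Flag-core106 17 nM | Medium: KF-containing HEPES buffer, pH 7.45, DTT, CHAPS, BSA | Reagent: Eu donor and XL665 acceptor anti-tag antibodies | Schedule: 4 h at 22.5 °C | Technique: Time-resolved FRET, ex 340 nm, em 617 and 671 nm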
GPR7 antag – GPR7 receptor antagonists, primary screen, cell-based, fluorescence, single concentration | Neuropeptides B/W receptor type 1 (Homo sapiens), P48145 | GPR7-expressing cells, fluorescence antagonist assay | inhibition, % at 4.4 µM | hit rate 1.1% among 290,000 | AID 1861, 2009; in the data active = inhibition above about 16%, passing the limit was not always enough;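 also: cells stimulated with the agonist NPW; 0% = agonist with vehicle and 100% = vehicle without agonist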
Target sequence (P48145 whole entry, looked up): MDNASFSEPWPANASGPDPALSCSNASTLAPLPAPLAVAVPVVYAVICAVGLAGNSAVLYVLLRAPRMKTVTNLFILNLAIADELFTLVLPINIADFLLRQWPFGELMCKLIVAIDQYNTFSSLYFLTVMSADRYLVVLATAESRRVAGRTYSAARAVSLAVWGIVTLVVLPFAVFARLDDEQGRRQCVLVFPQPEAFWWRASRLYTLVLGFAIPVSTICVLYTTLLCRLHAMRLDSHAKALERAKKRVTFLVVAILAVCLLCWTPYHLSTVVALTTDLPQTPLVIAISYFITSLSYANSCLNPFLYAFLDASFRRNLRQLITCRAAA
DAGLB inhibitor – DAGLB lipase inhibitors, primary screen, biochemical, fluorescence, HTS; HEK293T DAGLB membrane lysate, EnzChek fluorogenic substrate; inhibition, % at 5.17 µM; hit rate 0.059% among 340,000; AID 504411, 2011; in the data active = inhibition above about 34%;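 also: 0% = enzyme with vehicle and 100% = wells lacking enzyme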
FID counter – compounds displacing fluorescent DNA intercalator, primary screen, artefact control for HCV NS3 helicase inhibitor project, biochemical, FID fluorescence | DNA fluorescent intercalator displacement | inhibition, % at 7.9 µM | hit rate 0.17% among 290,000; in the data active = inhibition above about 37%;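 also: 0% = vehicle and 100% = reference compound; higher means more ethidium bromide displaced from hairpin DNA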
GRK2 inh – compounds blocking aptamer binding on GRK2 – biochemical, human GRK2, bead flow cytometry, HTS, primary screen; Beta-adrenergic receptor kinase 1 (Homo sapiens), P25098; FAM-aptamer displacement from GRK2; inhibition of aptamer binding, % at 10 µM; hit rate 0.59% among 330,000; AID 488847, 2010;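 active = inhibition of aptamer binding above 40%, roughly 3 SD of noise, on plates passing a quality check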;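 also: median bead fluorescence of bound FAM aptamer so fluorescent compounds give negative values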
GPR7 antag cf – GPR7 receptor antagonists, confirmation, cell-based, fluorescence, single concentration; hit rate 52% among 2,400; inhibition, % at 4.4 µM; AID 1952, 2009; GPR7-expressing cells, calcium fluorescence antagonist mode; shares compounds with GPR7 antag; in the data active = inhibition above about 24%;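 also: stimulated with the GPR7 agonist NPW; 0% = agonist plus vehicle and 100% = vehicle alone without agonist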
MCHR1 antag – MCHR1 antagonists in cells, counter-screen for GPR7 antagonist project, cell-based, fluorescence, human. hit rate 62% among 2,400. inhibition, % at 4.4 µM. MCHR1-expressing cells, fluorescence antagonist assay. shares compounds with GPR7 antag; in the data active = inhibition above about 22%;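 also: 0% = vehicle with agonist and 100% = vehicle without agonist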
GRK2 inh confirm – GRK2 aptamer-displacing inhibitors, retest, confirmation, biochemical, cherry pick 1, bead flow cytometry | shares compounds with GRK2 inh | bead-bound GRK2, FAM-aptamer displacement | aptamer displacement, % at 10 µM | hit rate 4% among 2,000 | AID 504451, 2011;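 active = aptamer displacement above 40%, near three times the noise of non-fluorescent compounds, on plates passing quality checks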;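 also: negative values mostly reflect intrinsic compound fluorescence rather than true enhancement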
FAM quench CP1 – counter-screen for GRK2 aptamer inhibitors: fluorescent aptamer quenchers; shares compounds with GRK2 inh; Carboxyfluorescein RNA aptamer on beads, flow cytometry quenching; hits give low values; fluorescence response (% of DMSO), % at 10 µM; 2,000 tested, under 10 active; AID 504580;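 active = compounds that quench the bead-bound fluorescent RNA probe, cutting fluorescence to under half of the solvent control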;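 also: counterscreen run without GRK2 so only probe quenching by compound is measured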
GRK2 confirm 2 – GRK2 aptamer-displacing inhibitors, hit retest, confirmation, biochemical, cherry pick 2, bead flow cytometry; inhibition of aptamer binding, % at 10 µM; 360 tested, under 10 active; bead-bound GRK2, FAM-aptamer displacement; shares compounds with GRK2 inh;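 active = inhibition of aptamer binding above 40%, about triple the noise seen with nonglowing compounds, on plates passing quality control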;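 also: negative values mostly come from compounds that fluoresce themselves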
FAM quench SP – quenches fluorescent RNA aptamer, GRK2 hit artifact; shares compounds with GRK2 inh; fluorescence response vs DMSO, % at 10 µM; carboxyfluorescein RNA aptamer beads, flow cytometry quenching; hits give low values; 360 tested, under 10 active;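 active = response vs DMSO under 50%, meaning signal dropped by over half, treated as fluorescence quencher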;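 also: labelled aptamer on streptavidin beads without GRK2 as a quench counter-screen; 100% = bead fluorescence of DMSO wells and lower means quenching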
An asterisk follows results filed as active; nt = no result given.

SMILES	HCV NS3 hel inh	core dimer inh	GPR7 antag	DAGLB inhibitor	FID counter	GRK2 inh	GPR7 antag cf	MCHR1 antag	GRK2 inh confirm	FAM quench CP1	others
Cc1nn(-c2ccc(F)cc2)c(Cl)c1/C=C(\CC(=O)O)c1nc2ccccc2s1	34.9	7.7	31.4*	4.2	-34.2	2.0	0.2	-0.9	2.4	98.4
C[C@H](CO)N1C[C@H](C)[C@H](CN(C)S(=O)(=O)c2ccc(F)cc2)OCc2cnnn2CCCC1=O	nt	nt	nt	-0.7	nt	nt	nt	nt	nt	nt
O=C(COC(=O)c1cc(=O)[nH]c2ccccc12)NCc1ccc(Cl)cc1	nt	nt	nt	3.1	nt	2.0	nt	nt	nt	nt
Cc1ccc(N(CC(O)Cn2c3ccccc3c3ccccc32)S(C)(=O)=O)cc1 (centres undefined)	-15.2	-2.4	24.3*	2.8	-20.9	54.0*	29.6*	44.5*	-0.7	101.5
Cc1ccccc1-c1cc(C(=O)NCc2cccs2)nn1CC1CC(c2cccc([N+](=O)[O-])c2)=NO1 (centres undefined)	nt	26.2	nt	-2.1	nt	0.0	nt	nt	-0.7	110.7
COc1ccc(C(=O)/C=C/c2cc(C(=O)O)cc3c2OCOC3)c(O)c1	6.7	2.5	-1.5	2.6	-6.8	2.0	nt	nt	nt	nt
O=C(NCCc1c[nH]c2ccccc12)c1ccc([N+](=O)[O-])cc1	3.6	-4.1	30.5*	0.7	9.2	41.0*	30.2*	25.6*	nt	nt	GRK2 confirm 2=19.1;FAM quench SP=100.0
C(=N/n1c2ccccc2c2ccccc21)/c1ccco1	4.0	-3.2	26.3*	-6.3	-4.8	96.0*	-11.6	10.1	-0.7	100.6
Nc1nc(SCC(=O)NCc2ccco2)[nH]c(=O)c1-c1ccccc1	8.1	2.8	-18.6	5.0	-5.5	24.0	nt	nt	nt	nt	GRK2 confirm 2=-7.6;FAM quench SP=103.0
CC(=O)c1cccc(NC(=O)c2cc(-c3cccs3)on2)c1	-4.0	-17.6	0.0	0.5	-10.5	3.0	nt	nt	-4.8	104.1
CN(C)NC(=S)NC(=O)C12CC3CC(CC(C3)C1)C2	-1.8	-7.0	-1.4	0.3	-9.9	0.0	nt	nt	nt	nt
CCOC(=O)c1ccc(S(=O)(=O)NNC(=O)COc2cccc(C)c2)cc1	0.2	2.9	-12.3	0.5	-22.7	0.0	nt	nt	nt	nt
COc1ccccc1CC(=O)O/N=C(\N)c1ccccn1	8.9	-4.1	-8.2	0.9	-7.5	3.0	nt	nt	nt	nt
N#CCCN(C(=O)COC(=O)c1cc(=O)[nH]c2ccccc12)c1ccccc1	nt	nt	nt	1.3	nt	45.0*	nt	nt	-0.5	101.0
